From ChEMBL document CHEMBL3576816, “5'-Silylated 3'-1,2,3-triazolyl Thymidine Analogues as Inhibitors of West Nile Virus and Dengue Virus” (J Med Chem, 2015)
The source made the active and inactive calls. The rule behind the calls is not given here.

Legend:
West Nile virus = assay: Antiviral activity against West Nile virus infected in BHK-WII RepRen1B cells assessed as inhibition of viral replication at 10 uM after 3 days by luciferase reporter gene assay relative to control; type: functional; details: for inhibition at 10 µM: 72 h
Method in brief: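 Compound (DMSO, 10 μM final) added next day in triplicate; lycorine 1 μM served as control inhibitor. Three days on, live-cell Renilla substrate (1:1000 in phenol-red-free DME, 10% FBS) replaced medium. Luminescence measured; triplicate means compared with DMSO-alone wells.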

[1] = Cytotoxicity against BHK cells infected with West Nile virus replicon assessed as cell viability at 10 uM after 3 days by CellTiter 96 aqueous one solution cell proliferation assay relative to control; type: cell-based, Mesocricetus auratus; details: hamster; for Activity: bhk, 72 h, 10 µM
Method in brief: (§1)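 WNV replicon BHK cells, about 3 × 10^3/well, plated without antibiotic selection; next day compound in DMSO (10 μM final for screening, or eight serial dilutions), 3 days at 37°C, 5% CO2. Tetrazolium reagent, absorbance 450 nm, triplicate means versus DMSO wells; CC50 = 50% reduction in proliferation; CC50s mean ± SD of two experiments, top dose 200 μM.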

Dengue virus = assay: Antiviral activity against Dengue virus infected in BHK pD2-hRucPac-2ATG cells assessed as inhibition of viral replication at 10 uM after 3 days by luciferase reporter gene assay relative to control; type: functional; details: for inhibition at 10 µM: 72 h
Method in brief: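 Renilla luciferase-bearing DENV subgenomic replicon BHK cells, kept on 3 μg/mL puromycin, seeded at 1.5 × 10^3/well without selection. Next day, 10 μM final compound in DMSO added to triplicate wells; MPA 1 μM as control inhibitor. After 3 days, medium swapped for live-cell Renilla substrate (1:1000, phenol-red-free DME, 10% FBS). Luminescence read; triplicate mean compared with DMSO-only wells.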

[2] = Cytotoxicity against BHK cells infected with Dengue virus replicon assessed as cell viability at 10 uM after 3 days by CellTiter 96 aqueous one solution cell proliferation assay relative to control; type: cell-based, Mesocricetus auratus; details: hamster; for Activity: bhk, 72 h, 10 µM
Method in brief: as §1, with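 “DENV” for “WNV”, “1.5” for “about 3”, “Tetrazolium (MTS-type)” for “Tetrazolium”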

[3] = test system: unidentified influenza virus; assay: Antiviral activity against Influenzae virus; type: functional, organism-based
[4] = biological target: Human immunodeficiency virus type 1 reverse transcriptase (Human immunodeficiency virus 1) (UniProt Q72547); assay: Inhibition of HIV1 reverse transcriptase
[5] = test system: Human immunodeficiency virus 1; assay: Antiviral activity against HIV1; type: functional, organism-based
Hepatitis C virus = assay: Antiviral activity against HCV; type: functional, organism-based; details: Hepacivirus hominis
Human betaherpesvirus 5 = assay: Antiviral activity against Human cytomegalovirus; type: functional, organism-based

SMILES | inhibition at 10 µM (West Nile virus) [%] | Activity [1] [%] | inhibition at 10 µM (Dengue virus) [%] | Activity [2] [%] | other results
COc1ccc2cc(-c3cnnn3[C@H]3C[C@H](n4cc(C)c(=O)[nH]c4=O)O[C@@H]3CO)ccc2c1 | 7.4 | 100 | 0 | 100 | –
Cc1cn([C@H]2C[C@H](n3nncc3-c3ccc(-c4ccccc4)cc3)[C@@H](CO)O2)c(=O)[nH]c1=O | 23 | 100 | 2.3 | 92 | –
Cc1cn([C@H]2C[C@H](n3cc(-c4ccc5[nH]ccc5c4)nn3)[C@@H](CO)O2)c(=O)[nH]c1=O | 0 | 100 | 8.2 | 100 | –
Cc1cn([C@H]2C[C@H](N=[N+]=[N-])[C@@H](CO)O2)c(=O)[nH]c1=O [ZIDOVUDINE] | 0 | – | 0 | – | viability at 72 h, 10 µM ([1]; BHK cells infected with West Nile virus replicon, read-out: Activity): 83%; viability at 72 h, 10 µM ([2]; BHK cells infected with Dengue virus replicon, read-out: Activity): 89%
COc1ccc2cc(C(=O)N[C@H]3C[C@H](n4cc(C)c(=O)[nH]c4=O)O[C@@H]3CO)ccc2c1 | 0 | 100 | 0 | 100 | –
Cc1cn([C@H]2C[C@H](N=[N+]=[N-])[C@@H](CO[Si](C)(C)C(C)(C)C)O2)c(=O)[nH]c1=O | 17 | 96 | 3.6 | 87 | –
Cc1cn([C@H]2C[C@H](NC(=O)C(c3ccccc3)(c3ccccc3)c3ccccc3)[C@@H](CO)O2)c(=O)[nH]c1=O | 0 | 95 | 16 | 94 | –
Cc1cn([C@H]2C[C@H](N3C(=O)CSC3c3ccc4[nH]ccc4c3)[C@@H](CO)O2)c(=O)[nH]c1=O (mixture of isomers) | 9.7 | 100 | 13 | 95 | –
Cc1cn([C@H]2C[C@H](n3nncc3C3CC3)[C@@H](CO)O2)c(=O)[nH]c1=O | 0 | 97 | 4.7 | 100 | –
Cc1cn([C@H]2C[C@H](NC(=O)c3cccc4ccccc34)[C@@H](CO)O2)c(=O)[nH]c1=O | 0 | 87 | 15 | 98 | –
Cc1cn([C@H]2C[C@H](NC(=O)c3ccc(N4CCOCC4)cc3)[C@@H](CO[Si](C)(C)C(C)(C)C)O2)c(=O)[nH]c1=O | – | – | – | – | Activity [3]: inactive; inhibition [4]: inactive; inhibition (West Nile virus): Active; Activity [5]: inactive; Activity (Hepatitis C virus): inactive; Activity (Human betaherpesvirus 5): inactive; inhibition (Dengue virus): Active
COC[C@H]1O[C@@H](n2cc(C)c(=O)n(C)c2=O)C[C@@H]1n1nncc1-c1ccc2cc(OC)ccc2c1 | 0 | 100 | 0 | 100 | –
Cc1cn([C@H]2C[C@H](N3C(=O)CSC3c3c4ccccc4cc4ccccc34)[C@@H](CO)O2)c(=O)[nH]c1=O (mixture of isomers) | 12 | 100 | 0 | 96 | –
Cc1cn([C@H]2C[C@H](N3C(=O)CSC3c3ccccc3)[C@@H](CO)O2)c(=O)[nH]c1=O (mixture of isomers) | 0 | 99 | 0 | 100 | –
Cc1cn([C@H]2C[C@H](n3nncc3C3CCCCC3)[C@@H](CO)O2)c(=O)[nH]c1=O | 0 | 100 | 10 | 100 | –
Cc1cn([C@H]2C[C@H](NC(=O)c3ccc4ccccc4c3)[C@@H](CO)O2)c(=O)[nH]c1=O | 0 | 92 | 45 | 97 | –
Cc1cn([C@H]2C[C@H](n3nncc3COc3ccccc3)[C@@H](CO)O2)c(=O)[nH]c1=O | 0 | 96 | 0 | 100 | –
Cc1cn([C@H]2C[C@H](n3nncc3-c3cc4ccccc4c4ccccc34)[C@@H](CO)O2)c(=O)[nH]c1=O | 0 | 100 | 0 | 95 | –
Cc1cn([C@H]2C[C@H](n3nncc3-c3ccccc3)[C@@H](CO)O2)c(=O)[nH]c1=O | 4 | 99 | 0 | 100 | –
Cc1cn([C@H]2C[C@H](NC(=O)c3c4ccccc4cc4ccccc34)[C@@H](CO)O2)c(=O)[nH]c1=O | 0 | 92 | 0 | 95 | –
Cc1cn([C@H]2C[C@H](NC(=O)Nc3ccccc3)[C@@H](CO[Si](C)(C)C(C)(C)C)O2)c(=O)[nH]c1=O | – | – | – | – | Activity [3]: inactive; inhibition [4]: inactive; inhibition (West Nile virus): Active; Activity [5]: inactive; Activity (Hepatitis C virus): inactive; Activity (Human betaherpesvirus 5): inactive; inhibition (Dengue virus): Active
COc1ccc(C(OC[C@H]2O[C@@H](n3cc(C)c(=O)[nH]c3=O)C[C@@H]2n2nncc2-c2ccc3cc(OC)ccc3c2)(c2ccccc2)c2ccc(OC)cc2)cc1 | 23 | 93 | 46 | 93 | –
COc1ccc2cc(-c3cnnn3[C@H]3C[C@H](n4cc(C)c(=O)[nH]c4=O)O[C@@H]3COC(C)=O)ccc2c1 | 5.3 | 100 | 0 | 97 | –
Cc1cn([C@H]2C[C@H](n3cc(-c4ccc(-c5ccccc5)cc4)nn3)[C@@H](CO)O2)c(=O)[nH]c1=O | 14 | 100 | 10 | 100 | –
Cc1cn([C@H]2C[C@H](NC(=O)c3c[nH]c4ccccc34)[C@@H](CO)O2)c(=O)[nH]c1=O | 0 | 97 | 4.3 | 96 | –
Cc1ccc(S(=O)(=O)NC(=O)N[C@H]2C[C@H](n3cc(C)c(=O)[nH]c3=O)O[C@@H]2CO[Si](C)(C)C(C)(C)C)cc1 | – | – | – | – | Activity [3]: inactive; inhibition [4]: inactive; inhibition (West Nile virus): Active; Activity [5]: inactive; Activity (Hepatitis C virus): inactive; Activity (Human betaherpesvirus 5): inactive; inhibition (Dengue virus): Active
Cc1cn([C@H]2C[C@H](n3nncc3-c3ccc(Oc4ccccc4)cc3)[C@@H](CO)O2)c(=O)[nH]c1=O | 9 | 99 | 0 | 100 | –
CCOCOC[C@H]1O[C@@H](n2cc(C)c(=O)[nH]c2=O)C[C@@H]1n1nncc1-c1ccc2cc(OC)ccc2c1 | 0 | 89 | 13 | 95 | –
Cc1cn([C@H]2C[C@H](n3nncc3-c3cccc4ccccc34)[C@@H](CO)O2)c(=O)[nH]c1=O | 3.3 | 100 | 0 | 90 | –
COc1ccc2cc(-c3cnnn3[C@H]3C[C@H](n4cc(C)c(=O)[nH]c4=O)O[C@@H]3COC3CCCCO3)ccc2c1 (some centres undefined) | 1 | 75 | 21 | 92 | –
